Measured values of several laboratories.
Compare with care: the assays were run in different laboratories.
Technique: competition with immobilised ligand
JAK3 JH1: Tyrosine-protein kinase JAK3, JH1 (JAK3, Homo sapiens, UniProt P52333)
JAK3: Tyrosine-protein kinase JAK3 (JAK3, Homo sapiens, UniProt P52333)

Compound	target	test	conditions	remaining binding [%]
O=S(=O)(NC1CCC(c2cc(F)ccc2F)(S(=O)(=O)c2ccc(Cl)cc2)CC1)C(F)(F)F (stereo not shown)	JAK3 JH1	cell-free assay	1 µM	100
c1cncc(-c2cccc(Nc3nccc(NC4CCCCC4)n3)c2)c1	JAK3 JH1	binding	10 µM	6.4
C[C@@]1(Cc2ccc(C#N)cc2)C(=O)N(c2cc(Cl)cc(Cl)c2)c2ncc(C(=O)NC3(c4nc(C5CCC5)no4)CC3)n21	JAK3 JH1	cell-free assay	1 µM	100
CCN1CCN(Cc2ccc(C(=O)Nc3ccc(C)c(Oc4ccc5c(c4)CC(=O)N5)c3)cc2C(F)(F)F)CC1	JAK3 JH1	binding	1 µM	97
Nc1c(C(=O)NCc2ccc(C(=O)NCCCC3CCCCC3)cc2)cnn1-c1ccccc1	JAK3 JH1	cell-free assay	0.1 µM	100
Nc1ncc2c(n1)-c1c([nH]c3ccc(C#CC4CC4)cc13)CCCC2	JAK3 JH1	binding	1 µM	80
COc1ccnn2ncc(-c3ccnc(N(C)C)n3)c12	JAK3 JH1	cell-free assay	1 µM	94
C[C@@H]1CN(c2ccc3ncc(-c4ccc5[nH]nc(C6CC6)c5c4)n3n2)C[C@H](C)O1	JAK3	binding	50 nM	76
N#CC1(c2ccccn2)CCN(Cc2cc(C(=O)N3CCCC3)c(=O)n3ccccc23)CC1	JAK3 JH1	cell-free assay	1 µM	100
O=C(c1ccc(Nc2ncc(Cl)c(-c3cc4ccccc4s3)n2)cc1)N1CCC(N2CCCC2)CC1	JAK3 JH1	binding	1 µM	0
O=C(Nc1c[nH]nc1C(=O)NC1CCNCC1)c1cc(F)cc(F)c1	JAK3 JH1	binding	1 µM	100
CC(C)(C)c1ccc(-c2nc(CBr)nn2-c2cccc(O)c2)cc1	JAK3	cell-free assay	10 µM	65
O=C(c1ccc(Nc2nccc(-c3cc4ccccc4s3)n2)cc1)N1CCC(N2CCCC2)CC1	JAK3 JH1	binding	1 µM	0.4
CN(C)c1nccc(-c2cnn3ncccc23)n1	JAK3 JH1	cell-free assay	1 µM	0
CS(=O)(=O)NCC[C@H](NC(=O)c1cncc2c1cnn2-c1ccc(F)cc1)c1ccnc(S(C)(=O)=O)c1	JAK3 JH1	cell-free assay	1 µM	100
COc1ncc2cc3ccccc3nc2c1C#N	JAK3 JH1	cell-free assay	5 µM	63
F[C@@H]1CCN(c2nccc(-c3cnn4ncccc34)n2)C1	JAK3 JH1	cell-free assay	1 µM	100
CNC(=O)[C@@H]1CC[C@@H](n2c(-c3ccc4cnccc4c3)nc3ccc(C(=O)NCc4cccc(C(N)=O)c4)cc32)C1	JAK3 JH1	binding	1 µM	100
O=C(Nc1cccnn1)N1CCC(=Cc2cccc(Oc3ccc(C(F)(F)F)cn3)c2)CC1	JAK3 JH1	cell-free assay	1 µM	100
Cc1cnc(Nc2ccc(C(=O)N3CCC(N4CCCC4)CC3)cc2)nc1-c1cc2ccccc2s1	JAK3 JH1	binding	1 µM	0
CC1=C(C#N)C(c2ccc3c(c2)c(NC(=O)c2ccccc2C)nn3C)C(C#N)=C(C)N1	JAK3 JH1	cell-free assay	1 µM	83
Cc1cnn2ncc(-c3ccnc(N(C)C)n3)c2c1	JAK3 JH1	cell-free assay	1 µM	91
